Reference: ChEMBL document CHEMBL5376013, “Design, synthesis and biological evaluation of novel morpholinopyrimidine-5-carbonitrile derivatives as dual PI3K/mTOR inhibitors” (RSC Med Chem, 2024)

Assays:
Format in all cases: functional
Conditions in all cases: read-out: GI
SF-268 = assay: Antitumor activity against human SF-268 cells assessed as growth inhibition at 10 uM relative to control
Method in brief: (§1)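 After drug addition, plates were incubated 48 h at 37 °C under 5% CO2. Adherent cells were fixed with cold TCA (10% final, 60 min, 4 °C) and suspension cells with 16% final TCA. Staining used 0.4% SRB in 1% acetic acid, solubilized in 10 mM trizma, read at A515. Percent growth was calculated from time-zero, control and treated absorbances.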

SK-MEL-28 = assay: Antitumor activity against human SK-MEL-28 cells assessed as growth inhibition at 10 uM relative to control
Method in brief: (§2)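 Drug exposure 48 h at 37 °C, 5% CO2. Adherent cells fixed with cold TCA (10% final), suspension cells with TCA (16% final). Stained with 0.4% SRB in 1% acetic acid, dissolved in 10 mM Tris, A515. Growth relative to time-zero and untreated control.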

HCT-15 = assay: Antitumor activity against human HCT-15 cells assessed as growth inhibition at 10 uM relative to control; method in brief: as §1
NCI-H522 = assay: Antitumor activity against human NCI-H522 cells assessed as growth inhibition at 10 uM relative to control; method in brief: as §1
U-251 = assay: Antitumor activity against human U-251 cells assessed as growth inhibition at 10 uM relative to control; method in brief: as §2
HOP-62 = assay: Antitumor activity against human HOP-62 cells assessed as growth inhibition at 10 uM relative to control; method in brief: as §1
UO-31 = assay: Antitumor activity against human UO-31 cells assessed as growth inhibition at 10 uM relative to control; method in brief: as §2
SNB-19 = assay: Antitumor activity against human SNB-19 cells assessed as growth inhibition at 10 uM relative to control; method in brief: as §2
OVCAR-4 = assay: Antitumor activity against human OVCAR-4 cells assessed as growth inhibition at 10 uM relative to control; method in brief: as §1
SNB-75 = assay: Antitumor activity against human SNB-75 cells assessed as growth inhibition at 10 uM relative to control; method in brief: as §2
BT-549 = assay: Antitumor activity against human BT-549 cells assessed as growth inhibition at 10 uM relative to control; method in brief: as §1
LOX IMVI = assay: Antitumor activity against human LOX IMVI cells assessed as growth inhibition at 10 uM relative to control; method in brief: as §1
MDA-MB-468 = assay: Antitumor activity against human MDA-MB-468 cells assessed as growth inhibition at 10 uM relative to control; method in brief: as §1
RPMI-8226 = assay: Antitumor activity against human RPMI-8226 cells assessed as growth inhibition at 10 uM relative to control; method in brief: as §1
Malme-3M = assay: Antitumor activity against human Malme-3M cells assessed as growth inhibition at 10 uM relative to control; method in brief: as §1
T47D = assay: Antitumor activity against human T47D cells assessed as growth inhibition at 10 uM relative to control; method in brief: as §2
HOP-92 = assay: Antitumor activity against human HOP-92 cells assessed as growth inhibition at 10 uM relative to control; method in brief: as §1
SK-MEL-5 = assay: Antitumor activity against human SK-MEL-5 cells assessed as growth inhibition at 10 uM relative to control; method in brief: as §2
SN12C = assay: Antitumor activity against human SN12C cells assessed as growth inhibition at 10 uM relative to control; method in brief: as §2
MOLT-4 = assay: Antitumor activity against human MOLT-4 cells assessed as growth inhibition at 10 uM relative to control; method in brief: as §1
SR = assay: Antitumor activity against human SR cells assessed as growth inhibition at 10 uM relative to control; method in brief: as §2
OVCAR-3 = assay: Antitumor activity against human OVCAR-3 cells assessed as growth inhibition at 10 uM relative to control; method in brief: as §1
HCT-116 = assay: Antitumor activity against human HCT-116 cells assessed as growth inhibition at 10 uM relative to control; method in brief: as §1
MDA-MB-231 = assay: Antitumor activity against human MDA-MB-231 cells assessed as growth inhibition at 10 uM relative to control; method in brief: as §1
KM12 = assay: Antitumor activity against human KM12 cells assessed as growth inhibition at 10 uM relative to control; method in brief: as §1
PC-3 = assay: Antitumor activity against human PC-3 cells assessed as growth inhibition at 10 uM relative to control; method in brief: as §1
HT-29 = assay: Antitumor activity against human HT-29 cells assessed as growth inhibition at 10 uM relative to control; method in brief: as §1
NCI-H23 = assay: Antitumor activity against human NCI-H23 cells assessed as growth inhibition at 10 uM relative to control; method in brief: as §1
RXF 393 = assay: Antitumor activity against human RXF 393 cells assessed as growth inhibition at 10 uM relative to control; method in brief: as §1
MCF7 = assay: Antitumor activity against human MCF7 cells assessed as growth inhibition at 10 uM relative to control; method in brief: as §1
UACC-257 = assay: Antitumor activity against human UACC-257 cells assessed as growth inhibition at 10 uM relative to control; method in brief: as §2
SK-MEL-2 = assay: Antitumor activity against human SK-MEL-2 cells assessed as growth inhibition at 10 uM relative to control; method in brief: as §1
DU-145 = assay: Antitumor activity against human DU-145 cells assessed as growth inhibition at 10 uM relative to control; method in brief: as §1
K562 = assay: Antitumor activity against human K562 cells assessed as growth inhibition at 10 uM relative to control; method in brief: as §1
SF-539 = assay: Antitumor activity against human SF-539 cells assessed as growth inhibition at 10 uM relative to control; method in brief: as §1
CAKI-1 = assay: Antitumor activity against human CAKI-1 cells assessed as growth inhibition at 10 uM relative to control; method in brief: as §1
COLO 205 = assay: Antitumor activity against human COLO 205 cells assessed as growth inhibition at 10 uM relative to control; method in brief: as §1
786-0 = assay: Antitumor activity against human 786-0 cells assessed as growth inhibition at 10 uM relative to control; method in brief: as §1
CCRF-CEM = assay: Antitumor activity against human CCRF-CEM cells assessed as growth inhibition at 10 uM relative to control; method in brief: as §1
SW-620 = assay: Antitumor activity against human SW-620 cells assessed as growth inhibition at 10 uM relative to control; method in brief: as §2
SK-OV-3 = assay: Antitumor activity against human SK-OV-3 cells assessed as growth inhibition at 10 uM relative to control; method in brief: as §2
NCI/ADR-RES = assay: Antitumor activity against human NCI-ADR-RES cells assessed as growth inhibition at 10 uM relative to control; method in brief: as §1
UACC-62 = assay: Antitumor activity against human UACC-62 cells assessed as growth inhibition at 10 uM relative to control; method in brief: as §2
ACHN = assay: Antitumor activity against human ACHN cells assessed as growth inhibition at 10 uM relative to control; method in brief: as §1
NCI-H226 = assay: Antitumor activity against human NCI-H226 cells assessed as growth inhibition at 10 uM relative to control; method in brief: as §1
A549 = assay: Antitumor activity against human A549 cells assessed as growth inhibition at 10 uM relative to control; method in brief: as §1

`N#Cc1c(-c2ccc(Cl)cc2)nc(N/N=C/c2cccc(Br)c2)nc1N1CCOCC1` gave an inhibition of growth at 10 µM (SF-268) of 10.8%, an inhibition of growth at 10 µM (SK-MEL-28) of less than 1% and an inhibition of growth at 10 µM (HCT-15) of 91.6%. The inhibition of growth at 10 µM (NCI-H522) was less than 1%, the inhibition of growth at 10 µM (U-251) was 38.4% and the inhibition of growth at 10 µM (HOP-62) was less than 1%. The inhibition of growth at 10 µM (UO-31) was 48.8%, the inhibition of growth at 10 µM (SNB-19) was less than 1% and the inhibition of growth at 10 µM (OVCAR-4) was 12.6%. The inhibition of growth at 10 µM (SNB-75) was 23.2%, the inhibition of growth at 10 µM (BT-549) was less than 1% and the inhibition of growth at 10 µM (LOX IMVI) was 20.2%. It also gave an inhibition of growth at 10 µM (MDA-MB-468) of 23.3%, an inhibition of growth at 10 µM (RPMI-8226) of 44% and an inhibition of growth at 10 µM (Malme-3M) of less than 1%. It also gave an inhibition of growth at 10 µM (T47D) of 32.5%, an inhibition of growth at 10 µM (HOP-92) of 28.8% and an inhibition of growth at 10 µM (SK-MEL-5) of 14.4%. For the same compound, the inhibition of growth at 10 µM (SN12C) was less than 1%, the inhibition of growth at 10 µM (MOLT-4) was 63.9% and the inhibition of growth at 10 µM (SR) was less than 1%. The inhibition of growth at 10 µM (OVCAR-3) was less than 1%, the inhibition of growth at 10 µM (HCT-116) was 38.5% and the inhibition of growth at 10 µM (MDA-MB-231) was less than 1%. The inhibition of growth at 10 µM (KM12) was 19%, the inhibition of growth at 10 µM (PC-3) was 38.8% and the inhibition of growth at 10 µM (HT-29) was 71%. The inhibition of growth at 10 µM (NCI-H23) was less than 1%, the inhibition of growth at 10 µM (RXF 393) was less than 1% and the inhibition of growth at 10 µM (MCF7) was less than 27.5%. The inhibition of growth at 10 µM (UACC-257) was 13.5%, the inhibition of growth at 10 µM (SK-MEL-2) was less than 1% and the inhibition of growth at 10 µM (DU-145) was 40.4%. It also gave an inhibition of growth at 10 µM (K562) of 87.4%, an inhibition of growth at 10 µM (SF-539) of 21.2% and an inhibition of growth at 10 µM (CAKI-1) of 1%. For the same compound, the inhibition of growth at 10 µM (COLO 205) was 56%, the inhibition of growth at 10 µM (786-0) was 38.2% and the inhibition of growth at 10 µM (CCRF-CEM) was 49.7%. It also gave an inhibition of growth at 10 µM (SW-620) of 68.5%, an inhibition of growth at 10 µM (SK-OV-3) of less than 1% and an inhibition of growth at 10 µM (NCI/ADR-RES) of less than 1%. It also gave an inhibition of growth at 10 µM (UACC-62) of less than 1%, an inhibition of growth at 10 µM (ACHN) of 28.5% and an inhibition of growth at 10 µM (NCI-H226) of 28.8%. The inhibition of growth at 10 µM (A549) was 19.6%.

`N#Cc1c(-c2ccc(Cl)cc2)nc(NN)nc1N1CCOCC1` was tested, and the inhibition of growth at 10 µM (SF-268) was less than 1%, the inhibition of growth at 10 µM (SK-MEL-28) was less than 1% and the inhibition of growth at 10 µM (HCT-15) was less than 1%. For the same compound, the inhibition of growth at 10 µM (NCI-H522) was less than 1%, the inhibition of growth at 10 µM (U-251) was less than 1% and the inhibition of growth at 10 µM (HOP-62) was 14.4%. For the same compound, the inhibition of growth at 10 µM (UO-31) was 34.1%, the inhibition of growth at 10 µM (SNB-19) was less than 1% and the inhibition of growth at 10 µM (OVCAR-4) was less than 1%. It also gave an inhibition of growth at 10 µM (SNB-75) of 26.9%, an inhibition of growth at 10 µM (BT-549) of less than 1% and an inhibition of growth at 10 µM (LOX IMVI) of less than 1%. The inhibition of growth at 10 µM (MDA-MB-468) was less than 1%, the inhibition of growth at 10 µM (RPMI-8226) was less than 1% and the inhibition of growth at 10 µM (Malme-3M) was less than 1%. It also gave an inhibition of growth at 10 µM (T47D) of 17.4%, an inhibition of growth at 10 µM (HOP-92) of 10.6% and an inhibition of growth at 10 µM (SK-MEL-5) of less than 1%. For the same compound, the inhibition of growth at 10 µM (SN12C) was less than 1%, the inhibition of growth at 10 µM (MOLT-4) was less than 1% and the inhibition of growth at 10 µM (SR) was 26.9%. For the same compound, the inhibition of growth at 10 µM (OVCAR-3) was less than 1%, the inhibition of growth at 10 µM (HCT-116) was less than 1% and the inhibition of growth at 10 µM (MDA-MB-231) was 14.5%. It also gave an inhibition of growth at 10 µM (KM12) of less than 1%, an inhibition of growth at 10 µM (PC-3) of less than 1% and an inhibition of growth at 10 µM (HT-29) of less than 1%. It also gave an inhibition of growth at 10 µM (NCI-H23) of 11.7%, an inhibition of growth at 10 µM (RXF 393) of less than 1% and an inhibition of growth at 10 µM (MCF7) of 1%. The inhibition of growth at 10 µM (UACC-257) was less than 1%, the inhibition of growth at 10 µM (SK-MEL-2) was less than 1% and the inhibition of growth at 10 µM (DU-145) was less than 1%. It also gave an inhibition of growth at 10 µM (K562) of less than 1%, an inhibition of growth at 10 µM (SF-539) of 12.3% and an inhibition of growth at 10 µM (CAKI-1) of 20.8%. The inhibition of growth at 10 µM (COLO 205) was less than 1%, the inhibition of growth at 10 µM (786-0) was less than 1% and the inhibition of growth at 10 µM (CCRF-CEM) was less than 1%. It also gave an inhibition of growth at 10 µM (SW-620) of less than 1%, an inhibition of growth at 10 µM (SK-OV-3) of less than 1% and an inhibition of growth at 10 µM (NCI/ADR-RES) of less than 1%. It also gave an inhibition of growth at 10 µM (UACC-62) of 10.7%, an inhibition of growth at 10 µM (ACHN) of less than 1% and an inhibition of growth at 10 µM (NCI-H226) of 14.1%. The inhibition of growth at 10 µM (A549) was less than 1%.
